Values belong to the molecule of their own block, whether it stands above or below them.
Assays:
[1] = target: T1, SET8 (Homo sapiens, UniProt Q9NQR1); assay: Filter-paper methylation assay, IC50 against SET8; assay type: biochemical; details: read-out: IC50 for SET8
T1 sequence (Q9NQR1 232-393 limits assumed): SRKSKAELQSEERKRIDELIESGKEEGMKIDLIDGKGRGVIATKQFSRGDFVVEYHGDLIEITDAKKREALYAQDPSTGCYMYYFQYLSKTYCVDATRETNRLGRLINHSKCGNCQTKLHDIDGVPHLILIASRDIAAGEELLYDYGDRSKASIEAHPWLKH
In short: (§1)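 Radiometric filter-paper assay: the methyl group from [3H-Me]-SAM is transferred to a peptide substrate, the peptide is captured by filter binding, and radioactivity is counted by scintillation. For SETD2, both SAM and peptide were below their Km. IC50 was obtained by fitting percent inhibition against inhibitor concentration.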

[2] = target: T2, SETD2 (Homo sapiens, UniProt Q9BYW2); assay: Kinetics analysis of SETD2-catalyzed methylation; assay type: biochemical
T2 sequence (Q9BYW2 1347-1711): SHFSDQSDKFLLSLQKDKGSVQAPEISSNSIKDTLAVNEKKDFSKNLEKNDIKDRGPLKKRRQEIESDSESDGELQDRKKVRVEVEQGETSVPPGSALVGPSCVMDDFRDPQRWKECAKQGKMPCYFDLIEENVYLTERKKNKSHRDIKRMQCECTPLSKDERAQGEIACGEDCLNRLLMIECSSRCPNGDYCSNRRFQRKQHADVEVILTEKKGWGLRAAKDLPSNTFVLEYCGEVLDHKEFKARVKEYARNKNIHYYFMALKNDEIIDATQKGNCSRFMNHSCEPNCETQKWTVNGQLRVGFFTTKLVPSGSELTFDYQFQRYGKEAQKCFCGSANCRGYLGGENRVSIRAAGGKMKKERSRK

[3] = target: T3, GLP (Homo sapiens, UniProt Q9H9B1); assay: Filter-paper methylation assay, IC50 against GLP; assay type: biochemical; details: read-out: IC50 for GLP
T3 sequence (Q9H9B1 982-1266): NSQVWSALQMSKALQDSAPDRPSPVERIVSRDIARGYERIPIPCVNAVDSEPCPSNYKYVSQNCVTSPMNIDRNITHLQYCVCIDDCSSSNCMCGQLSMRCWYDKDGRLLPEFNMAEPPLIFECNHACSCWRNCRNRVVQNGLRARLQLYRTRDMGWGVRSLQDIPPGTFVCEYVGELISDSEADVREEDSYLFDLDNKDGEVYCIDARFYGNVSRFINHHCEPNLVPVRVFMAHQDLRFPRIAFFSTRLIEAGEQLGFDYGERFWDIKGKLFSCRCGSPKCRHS
In short: as §1

[4] = target: PRMT1 (Homo sapiens, UniProt Q99873); assay: Filter-paper methylation assay, IC50 against PRMT1; assay type: biochemical; details: read-out: IC50 for PRMT1
PRMT1, sequence (Q99873 10-352 isoform Q99873-3): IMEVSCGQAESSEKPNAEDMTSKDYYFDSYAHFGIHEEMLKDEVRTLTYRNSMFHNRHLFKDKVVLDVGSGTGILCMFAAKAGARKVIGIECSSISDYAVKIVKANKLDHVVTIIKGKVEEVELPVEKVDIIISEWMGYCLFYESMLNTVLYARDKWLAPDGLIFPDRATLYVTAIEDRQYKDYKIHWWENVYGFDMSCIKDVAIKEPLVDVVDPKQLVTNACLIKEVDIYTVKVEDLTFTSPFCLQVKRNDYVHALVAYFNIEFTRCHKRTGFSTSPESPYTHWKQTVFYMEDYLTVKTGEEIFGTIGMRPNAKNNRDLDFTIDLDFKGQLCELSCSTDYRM
In short: as §1

[5] = target: T4, SET7/9 (Homo sapiens, UniProt Q8WTS6); assay: Filter-paper methylation assay, IC50 against SET7/9; assay type: biochemical
T4 sequence (Q8WTS6 1-366): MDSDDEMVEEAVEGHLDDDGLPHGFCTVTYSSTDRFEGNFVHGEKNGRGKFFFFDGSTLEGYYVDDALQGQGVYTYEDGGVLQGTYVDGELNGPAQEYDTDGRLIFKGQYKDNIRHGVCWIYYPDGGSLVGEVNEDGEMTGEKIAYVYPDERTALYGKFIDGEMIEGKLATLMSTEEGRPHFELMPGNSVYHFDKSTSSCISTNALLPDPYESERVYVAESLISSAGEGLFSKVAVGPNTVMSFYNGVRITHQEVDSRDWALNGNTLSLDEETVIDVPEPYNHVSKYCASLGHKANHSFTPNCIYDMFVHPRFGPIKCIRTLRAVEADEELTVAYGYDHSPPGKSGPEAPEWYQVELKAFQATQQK
In short: as §1

[6] = target: T5, CARM1 (Homo sapiens, UniProt Q86X55); assay: Filter-paper methylation assay, IC50 against CARM1; assay type: biochemical; details: read-out: IC50 for CARM1
T5 sequence (Q86X55 19-608): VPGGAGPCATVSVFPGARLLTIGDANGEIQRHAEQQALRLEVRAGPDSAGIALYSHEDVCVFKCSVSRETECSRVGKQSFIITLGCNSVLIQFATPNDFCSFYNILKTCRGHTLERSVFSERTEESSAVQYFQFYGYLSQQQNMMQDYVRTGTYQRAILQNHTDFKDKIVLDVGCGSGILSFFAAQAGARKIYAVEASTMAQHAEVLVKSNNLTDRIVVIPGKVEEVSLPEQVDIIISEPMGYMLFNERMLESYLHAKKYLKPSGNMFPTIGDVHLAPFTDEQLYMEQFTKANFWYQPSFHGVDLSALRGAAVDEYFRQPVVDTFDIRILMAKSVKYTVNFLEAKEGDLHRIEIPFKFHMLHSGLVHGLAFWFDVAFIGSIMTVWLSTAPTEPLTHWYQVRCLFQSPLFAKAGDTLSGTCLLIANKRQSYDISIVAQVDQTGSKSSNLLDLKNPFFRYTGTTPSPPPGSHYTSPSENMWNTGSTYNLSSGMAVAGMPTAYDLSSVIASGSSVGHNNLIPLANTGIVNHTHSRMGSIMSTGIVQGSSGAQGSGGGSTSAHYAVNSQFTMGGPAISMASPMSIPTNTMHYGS

[7] = target: T6, G9a (Homo sapiens, UniProt Q96KQ7); assay: Filter-paper methylation assay, IC50 against G9a; assay type: biochemical; details: read-out: IC50 for G9a
T6 sequence (Q96KQ7 913-1193): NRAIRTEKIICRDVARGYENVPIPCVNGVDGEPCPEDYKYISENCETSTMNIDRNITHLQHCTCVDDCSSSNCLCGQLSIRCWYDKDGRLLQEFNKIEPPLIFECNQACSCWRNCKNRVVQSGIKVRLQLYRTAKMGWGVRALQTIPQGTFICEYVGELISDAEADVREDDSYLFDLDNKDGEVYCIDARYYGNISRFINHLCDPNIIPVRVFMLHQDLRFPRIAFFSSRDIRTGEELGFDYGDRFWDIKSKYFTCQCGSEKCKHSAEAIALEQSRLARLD

[8] = target: T2, SETD2; assay: Filter-paper methylation assay with [3H-Me]-SAM, IC50 against SETD2; assay type: biochemical; details: for preference to SETD2 over other examined methyltransferases: panel of 15 human methyltransferases
In short: as §1

[9] = test system: SUV39H2; assay: Filter-paper methylation assay, potency against SUV39H2; assay type: biochemical, human
In short: as §1

[10] = test system: DOT1L; details: read-out: in vitro IC50 on DOT1L; cited from earlier work

SMILES: CCCNC(CCC(N)C(=O)O)C[C@H]1O[C@@H](n2cnc3c(N)ncnc32)[C@H](O)[C@@H]1O (stereo partly shown) [3c, N-propyl sinefungin]
IC50 [1]: > 100 µM
enhancement of Kd by presence of SETD2's substrate [2]: 8 fold
β ([2]; factor by which binding of inhibitor or substrate affects binding of the other): 0.12 ± 0.01
IC50 ([2]; read-out: calculated IC50 against SETD2, calculated from kinetic constants): 0.6 µM
Kd ([2]; read-out: βKd to bind SETD2, presence of substrate): 0.043 ± 0.004 µM
mechanism of inhibition versus peptide substrate ([2]; varied inhibitor, fixed SAM (0.8 μM)): noncompetitive
mechanism of inhibition versus SAM cofactor ([2]; varied inhibitor, fixed substrate (4 μM)): competitive
IC50 [3]: > 100 µM
IC50 [4]: 9.5 ± 0.4 µM
IC50 ([5]; read-out: IC50 for SET7/9): 2.2 ± 0.4 µM
IC50 [6]: 2.96 ± 0.3 µM
IC50 [7]: > 100 µM
preference to SETD2 over other examined methyltransferases [8]: 2~200 fold

drop in potency from 3c to 3d on SET7/9 [5]: 10~50 fold
potency against SETD2 relative to sinefungin 2, 3a and 3b ([8]; fold higher potency): more than 10 fold
preference to SETD2 over other examined methyltransferases [8]: 10~100 fold
SMILES: Nc1ncnc2c1ncn2[C@@H]1O[C@H](C[C@H](CC[C@H](N)C(=O)O)NCc2ccccc2)[C@@H](O)[C@H]1O [3d, N-benzyl sinefungin]
drop in potency from 3c to 3d on SUV39H2 [9]: 10~50 fold

Km ([2]; read-out: Km,SAM of SETD2, absence of Pr-SNF): 1.21 ± 0.05 µM
SMILES: C[S+](CC[C@H](N)C(=O)[O-])C[C@H]1O[C@@H](n2cnc3c(N)ncnc32)[C@H](O)[C@@H]1O (stereo partly shown) [SAM, S-adenosylmethionine, reference compound]

From article PMC3504124 (Journal of the American Chemical Society, 2012)
